# Screening data (PubChem BioAssay)
# Runt-CBFb FRET – blocks binding of human RUNX1 Runt domain to CBFb; Cerulean-Runt/Venus-CBFb FRET ratio 530/480, 1 h; inhibition, % at 20 µM; hit rate 0.46% among 220,000; Q01196+Q13951;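 active = inhibition over about 50% at 20 µM in the single-dose screen, limit read from the data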;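 note: 0% = DMSO wells and 100% = excess unlabeled CBFb competitor control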
#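 Reagent – Venus-CBFb binding partner, 100 nM · Assay system – Cerulean-tagged RUNX1 Runt domain (FRET donor) fusion protein · Input – 100 nM per protein · Incubation – two 1 h room-temperature incubations shielded from light · Measured by – FRET fluorescence · Medium – Tris buffer pH 7.5 with salts and BSA · Benchmarks – unlabeled CBFb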
# Runt-SMMHC FRET – inhibitors of human RUNX1 Runt domain binding to CBFb-SMMHC; hit rate 0.74% among 220,000; Cerulean-Runt/Venus-CBFb-SMMHC FRET ratio 530/480, 1 h; AID 1434; Q01196+Q13951; inhibition, % at 20 µM;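 active = mean inhibition across duplicate retests at 20 µM reaching about 50%, limit read from the data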;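 note: 0% = DMSO wells and 100% = wells with excess untagged CBFb-SMMHC; inhibitors lower the FRET ratio by blocking Runt binding to CBFb-SMMHC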
# Hck Nef HTS – blocks Nef-activated human Hck kinase | P08631 | hit rate 0.68% among 220,000 | Recombinant Hck-YEEI plus Nef, Z-Lyte FRET kinase assay | inhibition, % at 20 µM;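 active = Hck-Nef kinase inhibition above about 50%, limit read from the data; inactive = inhibition below that limit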;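 note: 0% = DMSO with Hck plus Nef and 100% = Hck alone without Nef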
# Target sequence (P08631 whole entry, looked up): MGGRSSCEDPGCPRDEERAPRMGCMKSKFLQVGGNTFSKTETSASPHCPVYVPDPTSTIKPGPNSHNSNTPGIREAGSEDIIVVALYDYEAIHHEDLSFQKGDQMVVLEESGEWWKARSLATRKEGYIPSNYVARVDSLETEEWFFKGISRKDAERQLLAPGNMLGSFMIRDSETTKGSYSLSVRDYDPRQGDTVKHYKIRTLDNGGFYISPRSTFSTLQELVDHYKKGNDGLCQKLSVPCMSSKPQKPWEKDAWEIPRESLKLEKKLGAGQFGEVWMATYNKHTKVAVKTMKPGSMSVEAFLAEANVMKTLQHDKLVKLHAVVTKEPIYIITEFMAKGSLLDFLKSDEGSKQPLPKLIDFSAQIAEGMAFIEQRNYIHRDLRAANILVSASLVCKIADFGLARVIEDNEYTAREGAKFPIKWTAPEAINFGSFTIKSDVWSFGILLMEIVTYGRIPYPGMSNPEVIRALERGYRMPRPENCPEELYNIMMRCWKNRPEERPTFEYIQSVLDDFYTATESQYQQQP
# CaV13 FRET inh – Primary screen for inhibitors of IQ motif and Ca2+-dependent inactivation inhibitor domain binding in CACNA1D, Förster resonance energy transfer in living cells, …; HEK cells, CFP/YFP FRET ICDI-IQ, plate reader, 10 min; percent FRET-ratio fall versus neutral wells; hit rate 0.098% among 340,000; inhibition, % at 12.3 µM;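 active = mean replicate inhibition of at least 30% and at least 1% of replicates passing that level; inconclusive = only one of the two criteria is met; inactive = neither criterion is met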;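 note: 0% = median of the neutral control wells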
# RanGTP-Impb inh – inhibitors of RanGTP-importin-beta interaction, primary screen, biochemical, FRET, CFP-Ran, YFP-importin-beta, homogeneous; hit rate 1.1% among 300,000; cell-free CFP-Ran/YFP-importin-beta FRET ratio; inhibition, % (test concentration not listed);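 active = more than half of the replicate wells show a fall in the fluorescence ratio signal beyond about 16%, limit read from the data, passing the limit was not always enough; inconclusive = exactly half of the replicate wells pass the set limit; inactive = fewer than half of replicates pass the limit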;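 note: 0% = DMSO wells and 100% = Ran loaded with GDP instead of GTP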
# YIC counter – counter-screen: alters YIC FRET probe signal. shares compounds with RanGTP-Impb inh. Purified YIC probe, intramolecular FRET ratio YFP/CFP. IC50, µM. hit rate 40% among 1,000. AID 435026;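 active = fitted half-maximal inhibitory concentration no more than tenfold above the top dose tested; inconclusive = flat fit with 30 to 70% activity, or poor fit; inactive = half-maximal concentration beyond tenfold above the top dose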
# Active calls of the source: *; ? = inconclusive; nt = no result given. Rows were chosen to be rich in hits. Some 1.5% of all compounds tested hit in one or more screens of this group.
SMILES,Runt-CBFb FRET,Runt-SMMHC FRET,Hck Nef HTS,CaV13 FRET inh,RanGTP-Impb inh,YIC counter
C=CCN1C(=O)/C(=C2/Sc3ccc(OC)cc3N2CC)SC1=S,nt,nt,nt,-43,?,nt
CCOC(=O)C1=C(N)Oc2ccc3ccccc3c2C1c1ccc(O)c(OC)c1 (stereo unspecified),nt,nt,nt,-19,29*,>50
Cc1cc(C)cc(C(=O)N2CCC(C(N)=O)CC2)c1,2,7,-1,-5,-1,nt
CCn1nnnc1SCC(=O)Nc1cccc(C)n1,0,2,2,-4,0,nt
CC(NC(=O)/C(C#N)=C/c1ccc(N2CCOCC2)cc1)c1ccccc1 (stereo unspecified),nt,nt,nt,1,31*,11*
Oc1c(C=Nc2ccccc2)sc2ccccc12,nt,nt,25,-3,16*,7.6*
O=C(N/N=C/c1ccncc1)c1ccc(NC(=O)c2cccc(Cl)c2)cc1,nt,3,-6,-5,5,nt
Cc1ccc2nc3c(cc(C(=O)NCc4cccnc4)c(=N)n3C(C)C)c(=O)n2c1,13,39,nt,nt,nt,nt
N#Cc1c(-c2ccc3c(c2)OCO3)ccn2nc(-c3cccc(C(F)(F)F)c3)nc12,-6,30,5,-4,20*,22*
CCN1CCc2nc(NC(=O)Cc3ccc4c(c3)OCCO4)sc2C1,14,39,2,-5,nt,nt
CCOC(=O)C1=C(N)Oc2ccc3ccccc3c2C1c1ccc(O)cc1 (stereo unspecified),nt,nt,nt,-3,5,nt
CCOCCCn1c(=N)c(C(=O)NCc2ccc3c(c2)OCO3)cc2c(=O)n3cccc(C)c3nc21,60*,163*,7,-8,29*,18*
O=C(C1CCN(C2CC(=O)N(c3cccc(Cl)c3)C2=O)CC1)N1CCCC1 (stereo unspecified),6,-2,-1,nt,11,nt
Cc1cc(NC(=O)c2c(F)c(F)c(F)c(F)c2F)no1,-2,-2,2,-4,23*,>50
COc1cc(OC)cc(C(=O)NCCNc2nc3cc(C)cc(C)c3cc2C#N)c1,nt,nt,nt,-2,18*,21*
CCc1ccc(-c2nc(CSCC(=O)N3CCN(c4ccccn4)CC3)c(C)o2)cc1,-3,-2,-1,-6,18*,>50
N#Cc1c(SCC(=O)Nc2ccc(Cl)cc2Cl)sc2c(O)cc(=O)[nH]c12,nt,nt,nt,-1,1,nt
COCCCn1c(=N)c(C(=O)NCc2ccc3c(c2)OCO3)cc2c(=O)n3ccccc3nc21,79*,172*,8,-3,36*,25*
CCCc1ccc(C(=O)CN2C(=O)C(=O)N(C3CCCC3)C2=O)cc1,nt,nt,nt,-4,nt,nt
COc1cc2cc(C(N)=O)c(N)nc2cc1OC,101*,79*,2,nt,49*,10*
Cc1c(O)c(CN2CCCCC2)cc2c3c(c(=O)oc12)CCC3,90*,58*,9,-4,37*,14*
CCCc1[nH]nc2c1C(c1ccoc1)C(C#N)=C(N)O2 (stereo unspecified),-2,-1,1,-16,?,nt
CCOC(=O)N1CC=C2C(C#N)=C(N)C(C#N)(C#N)[C@H](c3ccc(OCC)c(OCC)c3)[C@H]2C1,1,6,1,-7,1,nt
CCOC(=O)c1ccc(NC(=O)CSc2nc(C)nc3c2c(=O)n(C)c(=O)n3C)cc1,-18,0,2,-6,19*,>50
Cc1ccccc1N1C(=O)CC1(C#N)c1ccc(OCc2ccccc2)cc1 (stereo unspecified),-3,-6,5,-5,-4,nt
SMILES,Runt-CBFb FRET,Runt-SMMHC FRET,Hck Nef HTS,CaV13 FRET inh,RanGTP-Impb inh,YIC counter
NC(=O)c1cc2cc(Cl)ccc2oc1=O,-2,-7,1,-4,-2,nt
CCCN1C(=O)C2(C(C(=O)c3ccc(C)o3)=C(O)C(=O)N2CCCN2CCOCC2)c2ccccc21 (stereo unspecified),5,5,1,-7,3,nt
O=C(O)c1ccccc1P(=O)(c1ccccc1)c1ccccc1,1,-1,18,0,16*,>50
COC(=O)c1sccc1NC(=O)c1csc(C)c1,-1,6,0,-9,19*,>50
CNc1cc(F)nc(F)n1,14,36,20,-3,27*,22*
CCC(=O)N(CC(=O)Nc1sc(C)c(C)c1C(N)=O)C1CCCC1,1,2,-33,1,22*,>50
CCOCCCNC(=O)c1cc(-c2ccc(Br)s2)nc2ccccc12,nt,nt,nt,-4,19*,28*
O=C(COC(=O)c1ccc2ccccc2c1)NCCCc1ccccc1,-2,1,1,-4,17*,>50
COc1ccc(-c2nc(NC(=O)c3n[nH]c(=O)c4ccccc34)sc2C)cc1,-14,-33,2,-5,22*,>50
CCCc1cc(NCCCN(C)C)n2c(nc3ccccc32)c1C#N,nt,nt,nt,-4,?,nt
O=[N+]([O-])c1cccc(-c2n[nH]c(=S)n2-c2ccc(Br)cc2)c1,1,13,23,55*,23*,>50
CCN1C(=O)C2(C(C#N)=C(N)Oc3n[nH]c(C(C)C)c32)c2ccccc21 (stereo unspecified),1,-12,1,-5,26*,>50
CCNc1ccc2noc3c2c1C(=O)c1ccccc1-3,-179,-498,14,nt,-450,nt
Cc1ccccc1NC(=O)N(C(C)C)C(C)C,-2,2,-16,-5,0,nt
CN(C)CCCNc1ncnc2oc(-c3ccccc3)c(-c3ccccc3)c12,nt,nt,nt,-4,-2,nt
NC(=O)c1ccccc1NC(=O)/C=C/c1ccc(Cl)cc1,1,1,2,-5,23*,>50
O=[N+]([O-])c1ccc(CNC2CCCc3ccccc32)cc1 (stereo unspecified),30,72*,12,3,25*,>50
O=C(CSc1ccc2nnc(-c3cccnc3)n2n1)c1ccccc1,0,1,20,-2,-1,nt
CCOC(=O)CNC(=O)C1CCCN(c2ncccn2)C1 (stereo unspecified),0,-1,-1,-7,21*,>50
CCOC(=O)CN1CC23C=CC(O2)C(C(=O)NC2CCCC2)C3C1=O (stereo unspecified),0,-7,-5,-2,1,nt
COc1ccc(CCNc2nc3ccccc3n3nnnc23)cc1OC,19,31,0,-6,28*,25*
Cc1ccccc1NC(=S)NCCC(c1ccccc1)c1ccccc1,-3,0,-1,nt,2,nt
COc1ccc(N2C(=O)CC(C#N)=C2N)cc1,-4,-7,15,-5,18*,>50
COc1ccc(N(CC(=O)NCCSc2ccccc2)S(C)(=O)=O)cc1,0,1,21,-4,0,nt
Cc1cc(C)n(C(=O)CNC(=O)c2ccccc2Br)n1,nt,nt,nt,-6,?,nt
